Assay results published in ChEMBL document CHEMBL1250429, “Studies on the anti-hepatitis C virus activity of newly synthesized tropolone derivatives: identification of NS3 helicase inhibitors that specifically inhibit subgenomic HCV replication” (Bioorg Med Chem, 2010).

Key:
[1] = Cytotoxicity against human HuH7 cells; assay type: cell-based, Huh-7
How it was run: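 Replicon-bearing Huh-7 cells were grown with compound at 1 μM to 1 mM at a constant final 1% solvent. CC50 = concentration inhibiting cell growth by 50%. Mean of at least three independent experiments ± SD.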

Hepatitis C virus [2] = experiment: Antiviral activity against HCV Con 1 by subgenomic replicon assay; assay type: functional, organism-based, Hepacivirus hominis; settings: Con1
How it was run: (§1)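 Huh-7 cells carrying a stably replicating subgenomic HCV replicon were grown with compound at 1 μM to 1 mM, final solvent 1%; solvent-only cells served as control. Remaining replication read as luminescence. EC50 = concentration reducing luminescence by 50%; SI = CC50/EC50. Mean of at least three independent experiments ± SD.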

[3] = Inhibition of HCV NS3 helicase; parameters: species or system Hepacivirus hominis
How it was run: (§2)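 Fluorescence unwinding assay with purified NS3 helicase domains. Genotype 1a was expressed in baculovirus-infected insect cells; genotypes 1b and 3a were cloned from patient blood by RT-PCR, purity 95% by SDS–PAGE. Reactions used 10 nM dsDNA substrate, 20 nM enzyme and 125 nM capture strand. Inhibitor (1–300 μM) was preincubated with enzyme and substrate 15 min at room temperature without ATP. Reactions were started with 1.5 mM ATP and run 60 min at 30 °C, read every 2 min. Activity = initial velocity; inhibition relative to no-inhibitor control. Mean of at least three experiments ± SD.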

[4] = Selectivity index, ratio of CC50 for human HuH7 cells to EC50 for; parameters: species or system Huh-7; how it was run: as §1
[5] = Inhibition of HCV genotype 3a NS3 helicase; parameters: species or system Hepatitis C virus subtype 3a; how it was run: as §2
[6] = Inhibition of HCV genotype 1a NS3 helicase; parameters: species or system Hepatitis C virus subtype 1a; how it was run: as §2
Hepatitis C virus [7] = experiment: Inhibition of HCV genotype 1B NS3 helicase; parameters: species or system Hepatitis C virus subtype 1b; how it was run: as §2

| Structure (SMILES) | CC50 [1] [µM] | EC50 (Hepatitis C virus [2]) [µM] | IC50 [3] [µM] | Ratio CC50/EC50 [4] | IC50 [5] [µM] | IC50 [6] [µM] | IC50 (Hepatitis C virus [7]) [µM] |
| --- | --- | --- | --- | --- | --- | --- | --- |
| O=c1c(CN2CCC(N3CCCC3)CC2)cc(CN2CCC(N3CCCC3)CC2)cc(CN2CCC(N3CCCC3)CC2)c1O | > 200 | > 200 | 7 |  |  |  |  |
| O=c1c(CN2CCCC2)cc(CN2CCCC2)cc(CN2CCCC2)c1O | > 500 | > 500 | 184 |  |  |  |  |
| CC1CCN(Cc2cc(CN3CCC(C)CC3)c(O)c(=O)c(CN3CCC(C)CC3)c2)CC1 | 556 | 32 | 10.5 | 17.4 |  |  |  |
| O=c1c(Br)cc(CN2CCOCC2)cc(Br)c1O | 227 | 176 | 17.6 | 1.3 |  |  |  |
| CN1CCN(Cc2cc(CN3CCN(C)CC3)c(O)c(=O)c(CN3CCN(C)CC3)c2)CC1 | > 1000 | 46.9 | 3.4 | >21.3 | 4.5 | 3.4 | 3.5 |
| O=c1c(CN2CCC(O)CC2)cc(CN2CCC(O)CC2)cc(CN2CCC(O)CC2)c1O | > 250 | > 250 | 22.7 |  |  |  |  |
| NC(=O)c1ncn([C@@H]2O[C@H](CO)[C@@H](O)[C@H]2O)n1 [RIBAVIRIN] | 178 | 120 |  | 1.5 |  |  |  |
| [N-]=[N+]=N[C@]1(CO)O[C@@H](n2ccc(N)nc2=O)[C@H](O)[C@@H]1O [4'-AZIDOCYTIDINE] | > 100 | 10.5 |  |  |  |  |  |
| O=c1c(Br)cccc(Br)c1O | 92.7 | 89.8 | > 150 | 1 |  |  |  |
| CC1CCCN(Cc2cc(CN3CCCC(C)C3)c(O)c(=O)c(CN3CCCC(C)C3)c2)C1 (centres undefined) | 348 | 35.6 | 17.8 | 9.8 |  |  |  |
| O=c1c(CN2CCCCC2)cc(CN2CCCCC2)cc(CN2CCCCC2)c1O | > 500 | 137 | 26.5 | >3.6 |  |  |  |
| O=c1c(Cl)cccc(Cl)c1O | 254 | 334 | > 150 | 0.8 |  |  |  |
| O=c1ccccc(Br)c1O | 85.2 | 121 | > 150 | 0.7 |  |  |  |
